Reference: PMC10464598 (RSC Advances, 2023)

Target: urease (Canavalia ensiformis, UniProt P07374)
Assay: Urease inhibition assay
Assay type: biochemical
How it was run: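 Test compound was preincubated with urease (enzyme solution 5 U ml−1) in buffer for 10 min at 37 °C. Alkaline and phenolic reagents were then added, and absorbance was read at 625 nm. Thiourea served as the standard inhibitor. Assays were run in triplicate. % inhibition = (A control − A sample)/A control × 100. IC50 was obtained by non-linear regression of % inhibition against concentration.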

urease, sequence (P07374 whole entry, looked up): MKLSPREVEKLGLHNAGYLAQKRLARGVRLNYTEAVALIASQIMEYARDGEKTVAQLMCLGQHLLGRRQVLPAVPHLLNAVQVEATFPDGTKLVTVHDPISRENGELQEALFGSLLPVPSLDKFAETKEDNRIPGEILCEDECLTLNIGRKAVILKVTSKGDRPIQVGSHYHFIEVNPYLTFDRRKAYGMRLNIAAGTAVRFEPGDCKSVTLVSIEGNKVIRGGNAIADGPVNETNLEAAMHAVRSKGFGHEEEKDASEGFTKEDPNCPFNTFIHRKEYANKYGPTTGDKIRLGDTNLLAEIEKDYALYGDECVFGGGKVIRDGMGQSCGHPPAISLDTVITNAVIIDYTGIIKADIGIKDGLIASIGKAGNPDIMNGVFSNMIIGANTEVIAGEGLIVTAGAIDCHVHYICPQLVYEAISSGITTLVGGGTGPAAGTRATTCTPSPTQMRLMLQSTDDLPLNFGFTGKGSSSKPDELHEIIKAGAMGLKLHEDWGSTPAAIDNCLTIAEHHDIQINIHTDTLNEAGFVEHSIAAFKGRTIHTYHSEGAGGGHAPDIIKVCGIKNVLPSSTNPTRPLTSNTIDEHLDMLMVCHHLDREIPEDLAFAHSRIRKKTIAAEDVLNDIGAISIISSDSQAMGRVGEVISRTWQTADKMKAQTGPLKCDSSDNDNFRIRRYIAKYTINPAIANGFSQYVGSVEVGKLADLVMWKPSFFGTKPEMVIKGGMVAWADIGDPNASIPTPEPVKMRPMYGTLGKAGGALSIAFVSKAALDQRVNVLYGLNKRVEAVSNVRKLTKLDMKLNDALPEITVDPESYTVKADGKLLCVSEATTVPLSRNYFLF

Cc1ccc(-c2nnc(C(C)c3ccc(-c4ccccc4)c(F)c3)o2)s1 (stereo not drawn) [Compound 30, 2-(1-(2-Fluoro-[1,1′-biphenyl]-4-yl)ethyl)-5-(5-methylthiophen-2-yl)-1,3,4-oxadiazole]
IC50: 12 ± 0.1 µM

CCOc1ccc(-c2nnc(C(C)c3ccc(-c4ccccc4)c(F)c3)o2)c(OC)c1 (stereo not drawn) [Compound 12, 2-(4-Ethoxy-2-methoxyphenyl)-5-(1-(2-fluoro-[1,1′-biphenyl]-4-yl)ethyl)-1,3,4-oxadiazole]
IC50: 74 ± 1.3 µM

CC(c1ccc(-c2ccccc2)c(F)c1)c1nnc(-c2ccc(Br)cc2F)o1 (stereo not drawn) [Compound 24, 2-(4-Bromo-2-fluorophenyl)-5-(1-(2-fluoro-[1,1′-biphenyl]-4-yl)ethyl)-1,3,4-oxadiazole]
IC50: 13 ± 0.1 µM

CC(c1ccc(-c2ccccc2)c(F)c1)c1nnc(-c2cccc(O)c2O)o1 (stereo not drawn) [Compound 31, 3-(5-(1-(2-Fluoro-[1,1′-biphenyl]-4-yl)ethyl)-1,3,4-oxadiazol-2-yl)benzene-1,2-diol]
IC50: 15 ± 0.3 µM

CC(c1ccc(-c2ccccc2)c(F)c1)c1nnc(-c2ccccc2[N+](=O)[O-])o1 (stereo not drawn) [Compound 32, 2-(1-(2-Fluoro-[1,1′-biphenyl]-4-yl)ethyl)-5-(2-nitrophenyl)-1,3,4-oxadiazole]
IC50: 15 ± 0.3 µM

CSc1ccc(-c2nnc(C(C)c3ccc(-c4ccccc4)c(F)c3)o2)cc1 (stereo not drawn) [Compound 27, 2-(1-(2-Fluoro-[1,1′-biphenyl]-4-yl)ethyl)-5-(4-(methylthio)phenyl)-1,3,4-oxadiazole]
IC50: 34 ± 2.4 µM

CC(c1ccc(-c2ccccc2)c(F)c1)c1nnc(-c2cccc(C(F)(F)F)c2)o1 (stereo not drawn) [Compound 26, 2-(1-(2-Fluoro-[1,1′-biphenyl]-4-yl)ethyl)-5-(3-(trifluoromethyl)phenyl)-1,3,4-oxadiazole]
IC50: 12 ± 0.1 µM

COc1cc(-c2nnc(C(C)c3ccc(-c4ccccc4)c(F)c3)o2)ccc1F (stereo not drawn) [Compound 13, 2-(4-Fluoro-3-methoxyphenyl)-5-(1-(2-fluoro-[1,1′-biphenyl]-4-yl)ethyl)-1,3,4-oxadiazole]
IC50: 16 ± 0.9 µM

CC(c1ccc(-c2ccccc2)c(F)c1)c1nnc(-c2ccc(O)c(O)c2O)o1 (stereo not drawn) [Compound 6, 4-(5-(1-(2-Fluoro-[1,1′-biphenyl]-4-yl)ethyl)-1,3,4-oxadiazol-2-yl) benzene-1,2,3-triol]
IC50: 20 ± 0.5 µM

COc1ccc(Br)cc1-c1nnc(C(C)c2ccc(-c3ccccc3)c(F)c2)o1 (stereo not drawn) [Compound 9, 2-(5-Bromo-2-methoxyphenyl)-5-(1-(2-fluoro-[1,1′-biphenyl]-4-yl)ethyl)-1,3,4-oxadiazole]
IC50: 72 ± 1.2 µM

CC(c1ccc(-c2ccccc2)c(F)c1)c1nnc(-c2ccc(O)c(Br)c2)o1 (stereo not drawn) [Compound 28, 2-Bromo-4-(5-(1-(2-fluoro-[1,1′-biphenyl]-4-yl)ethyl)-1,3,4-oxadiazol-2-yl)phenol]
IC50: 14 ± 0.3 µM

CC(c1ccc(-c2ccccc2)c(F)c1)c1nnc(-c2ccc([N+](=O)[O-])cc2)o1 (stereo not drawn) [Compound 16, 2-(1-(2-Fluoro-[1,1′-biphenyl]-4-yl)ethyl)-5-(4-nitrophenyl)-1,3,4-oxadiazole]
IC50: 13 ± 0.2 µM

CC(c1ccc(-c2ccccc2)c(F)c1)c1nnc(-c2cc([N+](=O)[O-])ccc2Cl)o1 (stereo not drawn) [Compound 11, 2-(2-Chloro-5-nitrophenyl)-5-(1-(2-fluoro-[1,1′-biphenyl]-4-yl)ethyl)-1,3,4-oxadiazole]
IC50: 41 ± 1.2 µM

CC(c1ccc(-c2ccccc2)c(F)c1)c1nnc(-c2ccccc2N)o1 (stereo not drawn) [Compound 7, 2-(5-(1-(2-Fluoro-[1,1′-biphenyl]-4-yl)ethyl)-1,3,4-oxadiazol-2-yl) aniline]
IC50: 16 ± 0.1 µM

COc1ccc(-c2nnc(C(C)c3ccc(-c4ccccc4)c(F)c3)o2)c(Cl)c1OC (stereo not drawn) [Compound 17, 2-(2-Chloro-3,4-dimethoxyphenyl)-5-(1-(2-fluoro-[1,1′-biphenyl]-4-yl)ethyl)-1,3,4-oxadiazole]
IC50: 36 ± 1.2 µM

COc1ccccc1-c1nnc(C(C)c2ccc(-c3ccccc3)c(F)c2)o1 (stereo not drawn) [Compound 20, 2-(1-(2-Fluoro-[1,1′-biphenyl]-4-yl)ethyl)-5-(2-methoxyphenyl)-1,3,4-oxadiazole]
IC50: 12 ± 0.9 µM

COc1cccc(OC)c1-c1nnc(C(C)c2ccc(-c3ccccc3)c(F)c2)o1 (stereo not drawn) [Compound 15, 2-(2,6-Dimethoxyphenyl)-5-(1-(2-fluoro-[1,1′-biphenyl]-4-yl)ethyl)-1,3,4-oxadiazole]
IC50: 31 ± 1.2 µM

COc1ccc(-c2nnc(C(C)c3ccc(-c4ccccc4)c(F)c3)o2)c(F)c1 (stereo not drawn) [Compound 22, 2-(2-Fluoro-4-methoxyphenyl)-5-(1-(2-fluoro-[1,1′-biphenyl]-4-yl)ethyl)-1,3,4-oxadiazole]
IC50: 31 ± 1.4 µM

CC(c1ccc(-c2ccccc2)c(F)c1)c1nnc(-c2ccc(-c3ccccc3)c(F)c2)o1 (stereo not drawn) [Compound 29, 2-(2-Fluoro-[1,1′-biphenyl]-4-yl)-5-(1-(2-fluoro-[1,1′-biphenyl]-4-yl)ethyl)-1,3,4-oxadiazole]
IC50: 41 ± 1.4 µM

CC(c1ccc(-c2ccccc2)c(F)c1)c1nnc(-c2cccc3ccccc23)o1 (stereo not drawn) [Compound 5, 2-(1-(2-Fluoro-[1,1′-biphenyl]-4-yl)ethyl)-5-(naphthalen-1-yl)-1,3,4-oxadiazole]
IC50: 39 ± 1.2 µM

COc1ccc(OC)c(-c2nnc(C(C)c3ccc(-c4ccccc4)c(F)c3)o2)c1 (stereo not drawn) [Compound 25, 2-(2,5-Dimethoxyphenyl)-5-(1-(2-fluoro-[1,1′-biphenyl]-4-yl)ethyl)-1,3,4-oxadiazole]
IC50: 35 ± 1.5 µM

CC(c1ccc(-c2ccccc2)c(F)c1)c1nnc(-c2ccc(Br)cc2)o1 (stereo not drawn) [Compound 21, 2-(4-Bromophenyl)-5-(1-(2-fluoro-[1,1′-biphenyl]-4-yl)ethyl)-1,3,4-oxadiazole]
IC50: 13 ± 0.2 µM

COc1cc(-c2nnc(C(C)c3ccc(-c4ccccc4)c(F)c3)o2)ccc1Oc1ccccc1 (stereo not drawn) [Compound 19, 2-(1-(2-Fluoro-[1,1′-biphenyl]-4-yl)ethyl)-5-(3-methoxy-4-phenoxyphenyl)-1,3,4-oxadiazole]
IC50: 16 ± 0.3 µM

CC(c1ccc(-c2ccccc2)c(F)c1)c1nnc(-c2cccc([N+](=O)[O-])c2)o1 (stereo not drawn) [Compound 8, 2-(1-(2-Fluoro-[1,1′-biphenyl]-4-yl)ethyl)-5-(3-nitrophenyl)-1,3,4-oxadiazole]
IC50: 41 ± 1.2 µM

CCOc1cc(-c2nnc(C(C)c3ccc(-c4ccccc4)c(F)c3)o2)ccc1OC (stereo not drawn) [Compound 14, 2-(3-Ethoxy-4-methoxyphenyl)-5-(1-(2-fluoro-[1,1′-biphenyl]-4-yl)ethyl)-1,3,4-oxadiazole]
IC50: 35 ± 1.2 µM

COc1ccc(-c2nnc(C(C)c3ccc(-c4ccccc4)c(F)c3)o2)c(OC)c1OC (stereo not drawn) [Compound 10, 2-(2,3,4-Trimethoxyphenyl)-5-(1-(2-fluoro-[1,1′-biphenyl]-4-yl)ethyl)-1,3,4-oxadiazole]
IC50: 20 ± 0.5 µM

COc1cc(-c2nnc(C(C)c3ccc(-c4ccccc4)c(F)c3)o2)cc(OC)c1Br (stereo not drawn) [Compound 23, 2-(4-Bromo-3,5-dimethoxyphenyl)-5-(1-(2-fluoro-[1,1′-biphenyl]-4-yl)ethyl)-1,3,4-oxadiazole]
IC50: 37 ± 1.4 µM
